Each block holds one compound with its values, some of them ahead of it.
Columns and labels:
[1] = Lipophilicity, log P of the compound at pH 7.5 by reversed phase HPLC analysis; format: physicochemical; settings: buffer
In short: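 Retention times were set relative to catechol and calibrated against standards of known log P using a polynomial log P vs log RRT curve. Injections were done in triplicate and averaged.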

Brain [2] = assay: Biodistribution in Wistar rat brain at 1.0 to 1.5 mCi after 60 mins by NaI well counting analysis; format: ADME, organism-based; settings: in vivo, 1 h
In short: (§1)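 Radiotracer given to rats; 14 tissues plus urine taken 60 min after a 1.0–1.5 mCi injection. Each sample weighed and its radioactivity counted in a NaI well counter. %ID/g derived from weight and radioactivity.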

Harderian gland = assay: Drug uptake in iv dosed C6 cells bearing Wistar rat harderian glands after 90 mins by PET imaging analysis; format: ADME, organism-based; settings: in vivo, 1.5 h
In short: (§2)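 Male Wistar rats stereotactically inoculated in the right hemisphere with 1.0×10^5 C6 glioma cells two weeks before imaging, with venous and arterial catheters placed. Tumors confirmed by 4.7-T MRI. PET/CT followed within 24 h, with tracer given via jugular catheter during the scan.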

Testes = assay: Biodistribution in Wistar rat testes at 1.0 to 1.5 mCi after 60 mins by NaI well counting analysis; format: ADME, organism-based, Testis; settings: in vivo, 1 h; in short: as §1
Kidney [3] = assay: Biodistribution in Wistar rat kidney at 1.0 to 1.5 mCi after 60 mins by NaI well counting analysis; format: ADME, organism-based; settings: in vivo, 1 h; in short: as §1
Rattus norvegicus [4] = organism: Rattus norvegicus; assay: Biodistribution in Wistar rat small bowel at 1.0 to 1.5 mCi after 60 mins by NaI well counting analysis; format: ADME, organism-based, Small intestine; settings: in vivo, 1 h; in short: as §1
Rattus norvegicus [5] = organism: Rattus norvegicus; assay: Biodistribution in Wistar rat skull at 1.0 to 1.5 mCi after 60 mins by NaI well counting analysis; format: ADME, organism-based; settings: in vivo, 1 h; in short: as §1
Heart [6] = assay: Drug uptake in Wistar rat heart at 1.0 to 1.5 mCi after 90 mins by NaI well counting analysis in presence of 2-(5,7-diethyl-2-(4-(2-fluoroethoxy)phenyl)pyrazolo[1,5-a]-pyrimidin-3-yl)-N,N-diethylacetamide; format: ADME, tissue-based; settings: in vivo, 1.5 h
In short: (§3)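 Rats received 1.0–1.5 mCi radiotracer. Unlabelled analog (10 mg/kg) was injected 30 min after tracer as a displacement challenge. Tissues taken and counted in a NaI well counter. %ID/g derived from sample weight and radioactivity.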

Brain [7] = assay: Drug uptake in iv dosed C6 cells bearing Wistar rat brain after 90 mins by PET imaging analysis; format: ADME, organism-based; settings: in vivo, 1.5 h; in short: as §2
Rattus norvegicus [8] = organism: Rattus norvegicus; assay: Biodistribution in Wistar rat whole blood at 1.0 to 1.5 mCi after 60 mins by NaI well counting analysis; format: ADME, organism-based; settings: in vivo, 1 h; in short: as §1
Spleen [9] = assay: Drug uptake in Wistar rat spleen at 1.0 to 1.5 mCi after 90 mins by NaI well counting analysis in presence of 2-(5,7-diethyl-2-(4-(2-fluoroethoxy)phenyl)pyrazolo[1,5-a]-pyrimidin-3-yl)-N,N-diethylacetamide; format: ADME, tissue-based; settings: in vivo, 1.5 h; in short: as §3
[10] = Drug uptake in iv dosed C6 cells bearing Wistar rat tongue after 90 mins by PET imaging analysis; format: ADME, organism-based; settings: in vivo, 1.5 h; in short: as §2
Kidney [11] = assay: Drug uptake in Wistar rat kidney at 1.0 to 1.5 mCi after 90 mins by NaI well counting analysis in presence of 2-(5,7-diethyl-2-(4-(2-fluoroethoxy)phenyl)pyrazolo[1,5-a]-pyrimidin-3-yl)-N,N-diethylacetamide; format: ADME, tissue-based; settings: in vivo, 1.5 h; in short: as §3
Heart [12] = assay: Biodistribution in Wistar rat heart at 1.0 to 1.5 mCi after 60 mins by NaI well counting analysis; format: ADME, organism-based; settings: in vivo, 1 h; in short: as §1
Muscle tissue = assay: Drug uptake in Wistar rat muscle at 1.0 to 1.5 mCi after 90 mins by NaI well counting analysis in presence of 2-(5,7-diethyl-2-(4-(2-fluoroethoxy)phenyl)pyrazolo[1,5-a]-pyrimidin-3-yl)-N,N-diethylacetamide; format: ADME, tissue-based; settings: in vivo, 1.5 h; in short: as §3
Lung [13] = assay: Biodistribution in Wistar rat lung at 1.0 to 1.5 mCi after 60 mins by NaI well counting analysis; format: ADME, organism-based; settings: in vivo, 1 h; in short: as §1
Colon = assay: Biodistribution in Wistar rat colon at 1.0 to 1.5 mCi after 60 mins by NaI well counting analysis; format: ADME, organism-based; settings: in vivo, 1 h; in short: as §1
[14] = Drug uptake in iv dosed C6 cells bearing Wistar rat olfactory epithelium after 90 mins by PET imaging analysis; format: ADME, organism-based; settings: in vivo, 1.5 h; in short: as §2
Rattus norvegicus [15] = organism: Rattus norvegicus; assay: Biodistribution in Wistar rat skeletal muscle at 1.0 to 1.5 mCi after 60 mins by NaI well counting analysis; format: ADME, organism-based, Muscle tissue; settings: in vivo, 1 h; in short: as §1
Lung [16] = assay: Drug uptake in Wistar rat lung at 1.0 to 1.5 mCi after 90 mins by NaI well counting analysis in presence of 2-(5,7-diethyl-2-(4-(2-fluoroethoxy)phenyl)pyrazolo[1,5-a]-pyrimidin-3-yl)-N,N-diethylacetamide; format: ADME, tissue-based; settings: in vivo, 1.5 h; in short: as §3
Spleen [17] = assay: Biodistribution in Wistar rat spleen at 1.0 to 1.5 mCi after 60 mins by NaI well counting analysis; format: ADME, organism-based; settings: in vivo, 1 h; in short: as §1
Rattus norvegicus [18] = organism: Rattus norvegicus; assay: Biodistribution in Wistar rat stomach at 1.0 to 1.5 mCi after 60 mins by NaI well counting analysis; format: ADME, organism-based; settings: in vivo, 1 h; in short: as §1
Liver [19] = assay: Drug uptake in Wistar rat liver at 1.0 to 1.5 mCi after 90 mins by NaI well counting analysis in presence of 2-(5,7-diethyl-2-(4-(2-fluoroethoxy)phenyl)pyrazolo[1,5-a]-pyrimidin-3-yl)-N,N-diethylacetamide; format: ADME, tissue-based; settings: in vivo, 1.5 h; in short: as §3
[20] = Ratio of total distribution volume in C6 cells bearing Wistar rat tumor to total distribution volume in C6 cells bearing Wistar rat brain; format: ADME, cell-based
Rattus norvegicus [21] = organism: Rattus norvegicus; assay: Stability in C6 cells bearing Wistar rat plasma at 1.5 mCi after 90 mins by radio-HPLC analysis; format: ADME, organism-based; settings: c6, 1.5 h
In short: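 Arterial blood (200 μL) drawn at 2, 12, 30, 60 and 90 min after 1.5 mCi radiotracer. Plasma extracted with acetonitrile/water 7/1 and centrifuged. Supernatant run on reversed-phase radio-HPLC with 0.1 M ammonium acetate pH 10/acetonitrile (30/70).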

Liver [22] = assay: Biodistribution in Wistar rat liver at 1.0 to 1.5 mCi after 60 mins by NaI well counting analysis; format: ADME, organism-based; settings: in vivo, 1 h; in short: as §1
[23] = Drug excretion in Wistar rat urine at 1.0 to 1.5 mCi after 90 mins by NaI well counting analysis in presence of 2-(5,7-diethyl-2-(4-(2-fluoroethoxy)phenyl)pyrazolo[1,5-a]-pyrimidin-3-yl)-N,N-diethylacetamide; format: ADME, tissue-based; settings: in vivo, 1.5 h; in short: as §3
[24] = Drug uptake in iv dosed C6 cells bearing Wistar rat tumor after 90 mins by PET imaging analysis; format: ADME, organism-based, Neoplasm; settings: in vivo, 1.5 h; in short: as §2
[25] = Drug metabolism in Wistar rat plasma at 130 to 200 MBq, iv after 12 mins by radio-HPLC analysis; format: ADME, organism-based; settings: read-out: Drug metabolism
Translocator protein = Translocator protein (Rattus norvegicus, UniProt P16257); assay: Displacement of [3H]-PK 11195 from TSPO in rat C6 cell lysates after 2 hrs by scintillation counting analysis; format: cell-free
Sequence of Translocator protein (P16257 whole entry, looked up): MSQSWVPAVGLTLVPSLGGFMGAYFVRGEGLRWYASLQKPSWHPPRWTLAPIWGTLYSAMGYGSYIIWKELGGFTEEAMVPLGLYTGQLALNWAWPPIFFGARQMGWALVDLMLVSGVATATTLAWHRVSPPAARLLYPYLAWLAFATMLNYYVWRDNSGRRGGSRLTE
In short: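 Rat C6 glioma cells washed in PBS and freeze-thawed three times in HEPES/mannitol/sucrose lysis buffer with protease inhibitors and MgCl2, pH 7.4 (lysate 0.5 mg/mL). Reaction stopped by filtration onto PEI-presoaked filters, then scintillation counting.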

[26] = Displacement of [3H]-flunitrazepam from CBR in Wistar rat cerebral cortex membranes after 2 hrs by scintillation counting analysis; format: cell membranes, Membrane
In short: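 Male Wistar rat cerebral cortex homogenized in ice-cold PBS pH 7.4 (5.0 mg/mL protein). Incubated with 0.6 nM [3H]flunitrazepam (final) and ligand at 10⁻⁵ to 10⁻⁷ M for 2 h at 25 °C. Reaction stopped by filtration onto PEI-presoaked filters, then scintillation counting of bound activity.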

Structure (SMILES): CCN(CC)C(=O)Cc1c(-c2ccc(OCCF)cc2)nn2c(C)cc(C)nc12 [DPA-714]
logP [1]: 2.12

Structure (SMILES): CCc1cc(CC)n2nc(-c3ccc(OCC[18F])cc3)c(CC(=O)N(CC)CC)c2n1
Drug uptake (Brain [2]): Active
Drug uptake (Harderian gland): Active
Drug uptake (Testes): Active
Drug uptake (Kidney [3]): Active
Drug uptake (Rattus norvegicus [4]): Active
Drug uptake (Rattus norvegicus [5]): Active
Drug uptake (Heart [6]): Not Active
Drug uptake (Brain [7]): Active
Ct (Rattus norvegicus [8]): Not Active
Drug uptake (Spleen [9]): Not Active
Drug uptake [10]: Active
Drug uptake (Kidney [11]): Not Active
Drug uptake (Heart [12]): Active
Drug uptake (Muscle tissue): Active
Drug uptake (Lung [13]): Active
Drug uptake (Colon): Active
Drug uptake [14]: Active
Drug uptake (Rattus norvegicus [15]): Active
Drug uptake (Lung [16]): Not Active
Drug uptake (Spleen [17]): Active
Drug uptake (Rattus norvegicus [18]): Active
Drug uptake (Liver [19]): Active
Ratio [20]: 6
Stability (Rattus norvegicus [21]): Stable
Drug uptake (Liver [22]): Active
Drug excretion [23]: Active
Drug uptake [24]: Active

Structure (SMILES): CCN(CC)C(=O)Cc1c(-c2ccc(OCC[18F])cc2)nn2c(C)cc(C)nc12 [DPA-714 F-18]
metabolised at 0.2 h [25]: 30%

Structure (SMILES): CCc1cc(CC)n2nc(-c3ccc(OC)cc3)c(CC(=O)N(CC)CC)c2n1
logP [1]: 2.84
Ki (Translocator protein): 0.18 nM

Structure (SMILES): CCc1c(C)nc2c(CC(=O)N(CC)CC)c(-c3ccc(OCCF)cc3)nn2c1C
logP [1]: 2.53
Ki (Translocator protein): 277 nM

Structure (SMILES): CCc1cc(CC)n2nc(-c3ccc(OCCF)cc3)c(CC(=O)N(CC)CC)c2n1
logP [1]: 2.5
Ki (Translocator protein): 0.27 nM
Ki [26]: > 10000 nM

Structure (SMILES): CCN(CC)C(=O)Cc1c(-c2ccc(OCCF)cc2)nn2c(C(C)C)cc(C(C)C)nc12
logP [1]: 2.73
Ki (Translocator protein): > 500 nM

Structure (SMILES): CCN(CC)C(=O)Cc1c(-c2ccc(OCCF)cc2)nn2c(C)c(CC(C)=O)c(C)nc12
logP [1]: 2.07
Ki (Translocator protein): 252 nM

Structure (SMILES): CCN(CC)C(=O)Cc1c(-c2ccc(OC)cc2)nn2c(C(C)C)cc(C(C)C)nc12
logP [1]: 2.98
Ki (Translocator protein): > 500 nM

Further lines, results first:

logP [1]: 2.55
Ki (Translocator protein): 67.9 nM
Structure (SMILES): CCN(CC)C(=O)Cc1c(-c2ccc(OCCF)cc2)nn2c(C)c(Cl)c(C)nc12

logP [1]: 2.45
Ki (Translocator protein): 93.7 nM
Structure (SMILES): CCN(CC)C(=O)Cc1c(-c2ccc(OC)cc2)nn2c(C)c(C)c(C)nc12

logP [1]: 2.4
Structure (SMILES): CCN(CC)C(=O)Cc1c(-c2ccc(OC)cc2)nn2c(C)cc(C)nc12

logP [1]: 2.78
Ki (Translocator protein): 157 nM
Structure (SMILES): CCc1c(C)nc2c(CC(=O)N(CC)CC)c(-c3ccc(OC)cc3)nn2c1C

logP [1]: 2.47
Ki (Translocator protein): 83 nM
Structure (SMILES): CCN(CC)C(=O)Cc1c(-c2ccc(OCCF)cc2)nn2c(C)c(C)c(C)nc12

logP [1]: 2.57
Ki (Translocator protein): 201 nM
Structure (SMILES): CCN(CC)C(=O)Cc1c(-c2ccc(OC)cc2)nn2c(C)c(CC(C)=O)c(C)nc12

logP [1]: 2.99
Ki (Translocator protein): 55.4 nM
Structure (SMILES): CCN(CC)C(=O)Cc1c(-c2ccc(OC)cc2)nn2c(C)c(Cl)c(C)nc12
